Experimental data: ChEMBL document CHEMBL2057071, “Hit-to-lead investigation of a series of novel combined dopamine D2 and muscarinic M1 receptor ligands with putative antipsychotic and pro-cognitive potential” (Bioorg Med Chem Lett, 2012)

Key:
[1] = target: T1, D(2) dopamine receptor (Homo sapiens, UniProt P14416); assay: Displacement of [3H]raclopride from human D2L receptor expressed in CHO cells after 60 mins by scintillation proximity assay; format: cell-based
[2] = test system: Liver microsomes; assay: Intrinsic clearance in human liver microsomes at 1 uM after 60 mins; format: ADME, Microsome; conditions: 1 h
[3] = target: T2, Muscarinic acetylcholine receptor M1 (Homo sapiens, UniProt P11229); assay: Agonist activity at human M1 receptor expressed in CHO-K1 cells assessed as calcium mobilization for 6 mins by Calcium4-based staining; format: functional, cell-based
T2 sequence (P11229 whole entry): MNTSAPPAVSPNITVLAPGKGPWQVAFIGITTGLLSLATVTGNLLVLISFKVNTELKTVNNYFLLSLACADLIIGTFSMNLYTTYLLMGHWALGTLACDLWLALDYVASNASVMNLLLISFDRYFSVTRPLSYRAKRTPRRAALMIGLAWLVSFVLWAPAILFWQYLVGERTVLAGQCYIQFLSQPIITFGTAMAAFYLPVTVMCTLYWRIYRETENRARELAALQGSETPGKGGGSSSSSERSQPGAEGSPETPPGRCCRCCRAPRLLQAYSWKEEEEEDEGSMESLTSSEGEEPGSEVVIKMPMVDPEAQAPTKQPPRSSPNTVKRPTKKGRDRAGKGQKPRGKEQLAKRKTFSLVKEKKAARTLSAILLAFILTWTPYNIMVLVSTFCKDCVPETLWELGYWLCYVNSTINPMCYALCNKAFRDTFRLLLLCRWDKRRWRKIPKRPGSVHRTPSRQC

[4] = target: Voltage-gated inwardly rectifying potassium channel KCNH2 (Homo sapiens, UniProt Q12809); assay: Inhibition of human ERG expressed in CHO cells after 30 mins by Rb+ flux assay
[5] = target: T3, Muscarinic acetylcholine receptor M1 (Homo sapiens) (UniProt P11229); assay: Agonist activity at human M1 receptor expressed in CHO-K1 cells assessed as calcium mobilization at 10 uM for 6 mins by Calcium4-based staining; format: functional, cell-based
T3 sequence (whole entry): T2 sequence (P11229 whole entry)
Outline: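 Functional agonism read as percent activity at 10 µM test concentration when no EC₅₀ could be established; means of two experiments.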

[6] = target: T1, D(2) dopamine receptor; assay: Displacement of [3H]raclopride from human D2L receptor expressed in CHO cells at 10 uM after 60 mins by scintillation proximity assay; format: cell-based
[7] = Dissociation constant, pKa of the compound; format: physicochemical
[8] = Lipophilicity, logP of the compound; format: physicochemical; conditions: octanol/water
[9] = target: T4, Muscarinic acetylcholine receptor M2 (Homo sapiens) (UniProt P08172); assay: Agonist activity at human muscarinic M2 receptor expressed in CHO-K1 cells assessed as calcium mobilization at 10 uM for 6 mins by Calcium4-based staining relative to acetylcholine; format: functional, cell-based
T4 sequence (whole entry): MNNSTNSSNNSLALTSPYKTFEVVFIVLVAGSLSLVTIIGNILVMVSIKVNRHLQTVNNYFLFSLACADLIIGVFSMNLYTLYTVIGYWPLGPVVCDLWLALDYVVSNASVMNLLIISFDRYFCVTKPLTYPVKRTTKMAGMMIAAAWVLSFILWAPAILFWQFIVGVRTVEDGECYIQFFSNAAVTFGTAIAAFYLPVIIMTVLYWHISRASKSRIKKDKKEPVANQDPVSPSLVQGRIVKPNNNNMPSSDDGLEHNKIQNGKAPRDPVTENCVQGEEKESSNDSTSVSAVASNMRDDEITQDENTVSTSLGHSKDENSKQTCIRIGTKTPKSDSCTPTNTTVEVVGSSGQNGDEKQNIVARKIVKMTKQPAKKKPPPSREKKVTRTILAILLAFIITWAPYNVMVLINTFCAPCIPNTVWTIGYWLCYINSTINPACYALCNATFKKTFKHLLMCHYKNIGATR

[10] = target: Muscarinic acetylcholine receptor M3 (Homo sapiens) (UniProt P20309); assay: Agonist activity at human muscarinic M3 receptor expressed in BHK-21 cells assessed as calcium mobilization atb 10 uM for 6 mins by Calcium4-based staining relative to acetylcholine; format: functional, cell-based
[11] = target: Muscarinic acetylcholine receptor M1 (Homo sapiens, UniProt P11229, Y381A); assay: Agonist activity at human muscarinic M1 receptor Y381A mutant expressed in BHK-21 cells assessed as calcium mobilization for 6 mins by Calcium4-based staining; format: functional, cell-based
[12] = target: T5, Muscarinic acetylcholine receptor M4 (Homo sapiens) (UniProt P08173); assay: Agonist activity at human muscarinic M4 receptor expressed in BHK-21 cells assessed as calcium mobilization at 10 uM for 6 mins by Calcium4-based staining relative to acetylcholine; format: functional, cell-based
T5 sequence (whole entry): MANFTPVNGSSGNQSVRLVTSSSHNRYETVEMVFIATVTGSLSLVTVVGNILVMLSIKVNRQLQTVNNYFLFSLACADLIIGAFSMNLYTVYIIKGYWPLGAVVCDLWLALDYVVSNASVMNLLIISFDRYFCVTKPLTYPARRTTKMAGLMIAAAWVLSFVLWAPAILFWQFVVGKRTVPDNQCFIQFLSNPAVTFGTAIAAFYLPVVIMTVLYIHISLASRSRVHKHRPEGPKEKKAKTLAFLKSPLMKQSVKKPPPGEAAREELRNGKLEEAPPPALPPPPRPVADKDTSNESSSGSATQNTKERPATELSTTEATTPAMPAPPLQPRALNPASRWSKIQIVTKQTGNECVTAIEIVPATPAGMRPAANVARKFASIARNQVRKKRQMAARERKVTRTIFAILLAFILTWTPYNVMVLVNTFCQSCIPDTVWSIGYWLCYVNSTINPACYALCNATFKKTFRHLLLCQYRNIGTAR

[13] = test system: Liver microsomes; assay: Intrinsic clearance in rat liver microsomes at 1 uM after 60 mins; format: ADME, Microsome; conditions: 1 h
[14] = target: T6, Muscarinic acetylcholine receptor M5 (Homo sapiens) (UniProt P08912); assay: Agonist activity at human muscarinic M5 receptor expressed in BHK-21 cells assessed as calcium mobilization at 10 uM for 6 mins by Calcium4-based staining relative to acetylcholine; format: functional, cell-based
T6 sequence (whole entry): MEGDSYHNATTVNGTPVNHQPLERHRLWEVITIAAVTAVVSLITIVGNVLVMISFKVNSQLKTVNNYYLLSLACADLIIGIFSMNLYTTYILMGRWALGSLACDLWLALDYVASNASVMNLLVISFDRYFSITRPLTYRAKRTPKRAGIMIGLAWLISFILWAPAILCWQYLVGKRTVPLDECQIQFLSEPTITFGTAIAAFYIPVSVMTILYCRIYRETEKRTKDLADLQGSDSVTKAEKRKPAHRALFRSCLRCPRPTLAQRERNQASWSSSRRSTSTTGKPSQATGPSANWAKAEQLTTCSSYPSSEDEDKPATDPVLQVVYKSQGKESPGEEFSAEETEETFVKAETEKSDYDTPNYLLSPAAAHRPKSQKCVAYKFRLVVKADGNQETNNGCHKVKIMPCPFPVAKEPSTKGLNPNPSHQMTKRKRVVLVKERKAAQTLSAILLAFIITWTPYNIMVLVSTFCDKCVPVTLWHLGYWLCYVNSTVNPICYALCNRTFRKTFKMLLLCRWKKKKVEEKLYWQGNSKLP

[15] = test system: Hepatocyte; assay: Intrinsic clearance in Sprague-Dawley rat hepatocytes at 1 uM after 60 mins; format: ADME, cell-based; conditions: 1 h
[16] = Plasma clearance in […] Sprague-Dawley rat; format: ADME, organism-based

T1 sequence (P14416 whole entry): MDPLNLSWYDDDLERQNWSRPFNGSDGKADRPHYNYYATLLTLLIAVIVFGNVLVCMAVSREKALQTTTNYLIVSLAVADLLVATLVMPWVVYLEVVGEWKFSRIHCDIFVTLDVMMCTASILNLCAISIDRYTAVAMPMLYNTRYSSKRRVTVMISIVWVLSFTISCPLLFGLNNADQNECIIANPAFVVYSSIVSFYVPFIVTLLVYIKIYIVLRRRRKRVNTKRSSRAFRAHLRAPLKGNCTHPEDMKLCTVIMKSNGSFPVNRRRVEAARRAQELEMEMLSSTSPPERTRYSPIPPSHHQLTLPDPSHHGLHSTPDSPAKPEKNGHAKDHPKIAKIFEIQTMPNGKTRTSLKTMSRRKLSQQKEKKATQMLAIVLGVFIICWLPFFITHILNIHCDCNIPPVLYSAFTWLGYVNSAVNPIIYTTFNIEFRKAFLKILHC
Voltage-gated inwardly rectifying potassium channel KCNH2, sequence (Q12809 whole entry): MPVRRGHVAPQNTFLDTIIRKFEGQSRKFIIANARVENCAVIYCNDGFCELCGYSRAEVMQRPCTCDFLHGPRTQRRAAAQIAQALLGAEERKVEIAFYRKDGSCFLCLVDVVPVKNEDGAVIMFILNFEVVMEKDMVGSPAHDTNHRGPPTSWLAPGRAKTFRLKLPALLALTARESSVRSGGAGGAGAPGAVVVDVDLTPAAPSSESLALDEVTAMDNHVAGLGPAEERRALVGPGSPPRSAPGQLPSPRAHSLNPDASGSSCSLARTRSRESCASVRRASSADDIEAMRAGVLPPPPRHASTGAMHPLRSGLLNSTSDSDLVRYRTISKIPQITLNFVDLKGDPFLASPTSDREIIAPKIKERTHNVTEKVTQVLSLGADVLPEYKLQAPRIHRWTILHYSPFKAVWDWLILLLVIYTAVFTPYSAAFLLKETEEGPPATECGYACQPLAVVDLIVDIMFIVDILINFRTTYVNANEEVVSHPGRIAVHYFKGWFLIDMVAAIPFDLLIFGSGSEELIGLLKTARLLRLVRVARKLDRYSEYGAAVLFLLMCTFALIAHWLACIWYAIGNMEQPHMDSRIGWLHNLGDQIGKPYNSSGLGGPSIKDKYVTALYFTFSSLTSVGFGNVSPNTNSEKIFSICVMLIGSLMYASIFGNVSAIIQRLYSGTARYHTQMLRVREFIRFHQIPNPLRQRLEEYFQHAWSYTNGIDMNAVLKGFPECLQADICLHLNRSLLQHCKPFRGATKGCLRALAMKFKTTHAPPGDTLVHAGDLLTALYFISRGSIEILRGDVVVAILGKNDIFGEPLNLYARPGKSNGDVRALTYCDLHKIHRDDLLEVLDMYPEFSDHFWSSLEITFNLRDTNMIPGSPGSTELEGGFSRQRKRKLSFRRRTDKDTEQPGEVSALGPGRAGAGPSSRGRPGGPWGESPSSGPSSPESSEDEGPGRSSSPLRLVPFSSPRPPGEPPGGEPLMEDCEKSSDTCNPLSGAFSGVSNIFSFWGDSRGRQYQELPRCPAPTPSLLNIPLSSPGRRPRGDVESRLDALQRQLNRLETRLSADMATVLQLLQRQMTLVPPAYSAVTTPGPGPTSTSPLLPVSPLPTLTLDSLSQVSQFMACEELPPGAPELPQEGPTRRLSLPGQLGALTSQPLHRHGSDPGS
Muscarinic acetylcholine receptor M3 (Homo sapiens), sequence (P20309 whole entry, looked up): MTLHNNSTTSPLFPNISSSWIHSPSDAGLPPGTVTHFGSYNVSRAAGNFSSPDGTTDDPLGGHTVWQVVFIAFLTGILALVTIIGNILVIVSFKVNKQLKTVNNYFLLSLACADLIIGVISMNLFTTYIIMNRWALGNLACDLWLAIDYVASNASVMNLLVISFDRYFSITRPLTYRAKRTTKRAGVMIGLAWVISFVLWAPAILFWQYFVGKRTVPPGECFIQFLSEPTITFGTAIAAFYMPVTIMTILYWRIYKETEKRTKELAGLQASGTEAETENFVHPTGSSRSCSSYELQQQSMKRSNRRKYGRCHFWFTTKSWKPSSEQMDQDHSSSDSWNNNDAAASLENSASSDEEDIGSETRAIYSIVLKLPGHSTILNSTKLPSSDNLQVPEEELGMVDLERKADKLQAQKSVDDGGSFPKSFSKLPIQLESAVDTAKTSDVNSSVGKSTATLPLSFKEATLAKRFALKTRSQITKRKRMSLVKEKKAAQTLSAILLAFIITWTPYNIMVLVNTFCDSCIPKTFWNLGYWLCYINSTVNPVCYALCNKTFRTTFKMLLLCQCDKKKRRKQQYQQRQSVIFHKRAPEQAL
Muscarinic acetylcholine receptor M1 (Homo sapiens, UniProt P11229, Y381A), sequence (P11229 whole entry Y381A): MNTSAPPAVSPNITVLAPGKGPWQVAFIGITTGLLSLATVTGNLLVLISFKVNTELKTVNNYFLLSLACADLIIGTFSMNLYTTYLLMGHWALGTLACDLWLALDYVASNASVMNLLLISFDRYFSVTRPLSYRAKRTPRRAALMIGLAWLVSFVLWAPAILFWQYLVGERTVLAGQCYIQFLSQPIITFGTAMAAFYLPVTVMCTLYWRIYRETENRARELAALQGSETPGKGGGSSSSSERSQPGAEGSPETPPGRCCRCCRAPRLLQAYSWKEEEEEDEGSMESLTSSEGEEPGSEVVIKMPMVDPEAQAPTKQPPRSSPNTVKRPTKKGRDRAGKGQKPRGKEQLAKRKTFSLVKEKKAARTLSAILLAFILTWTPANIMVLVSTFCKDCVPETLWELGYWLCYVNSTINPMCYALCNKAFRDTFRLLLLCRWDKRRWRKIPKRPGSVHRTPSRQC

| Compound | Ki [1] [nM] | CLH [2] [L/min] | EC50 [3] [nM] | IC50 [4] [nM] | Emax [5] [%] | also measured |
| --- | --- | --- | --- | --- | --- | --- |
| O=C1COc2ccccc2N1CCCN1CCC(n2c(=O)[nH]c3ccncc32)CC1 | > 9500 | 0.9 | 1200 | > 50000 |  |  |
| O=C1COc2ccccc2N1CCCN1CCC(n2c(=O)[nH]c3cccc(F)c32)CC1 | 41 | 12 |  |  | 22 |  |
| O=C1CCc2c(F)cccc2N1CCCN1CCC(n2c(=O)[nH]c3ccccc32)CC1 | 60 | 4.2 | 68 |  |  |  |
| O=C1COc2ccccc2N1CCCN1CCC(n2c(=O)[nH]c3ncccc32)CC1 | 650 | 2.6 |  |  | 8 |  |
| O=C1CCc2cccnc2N1CCCN1CCC(n2c(=O)[nH]c3ccccc32)CC1 | 600 | 1.3 | 20 |  |  |  |
| O=C1COc2ccccc2N1CCCN1CCC(n2c(=O)[nH]c3cc(F)ccc32)CC1 | 2.5 | 8.8 | 66 | 1900 |  |  |
| O=C1CCc2ncccc2N1CCCN1CCC(n2c(=O)[nH]c3ccccc32)CC1 | 2200 | 2.8 | 12 |  |  |  |
| O=C1COc2ccccc2N1CCCN1CCC(n2c(=O)[nH]c3cccnc32)CC1 | 1250 | 3.5 | 1700 | 13000 |  |  |
| O=C1CCc2ccccc2N1OCCN1CCC(n2c(=O)[nH]c3ccccc32)CC1 | 55 | 2.3 |  |  | 31 |  |
| O=C1CCc2ccncc2N1CCCN1CCC(n2c(=O)[nH]c3ccccc32)CC1 |  | 3.6 |  |  | 7 | Activity [6]: 55% |
| O=C1COc2ccccc2N1CCCN1CCC(n2c(=O)[nH]c3ccccc32)CC1 | 16 | 5.1 | 73 |  |  |  |
| O=C1CCc2ccccc2N1CCCN1CCC(c2ccc3[nH]ccc3c2)CC1 | 42 | 9 | 160 | 4400 |  | pKa [7]: 9; logP [8]: 4.1 |
| O=C1CCc2cc(F)ccc2N1CCCN1CCC(n2c(=O)[nH]c3ccccc32)CC1 | 6.5 | 6.2 |  |  | 24 |  |
| O=C1CCc2cccc(F)c2N1CCCN1CCC(n2c(=O)[nH]c3ccccc32)CC1 | 95 | 5.5 | 300 |  |  |  |
| O=C1CCc2cnccc2N1CCCN1CCC(n2c(=O)[nH]c3ccccc32)CC1 | 1100 | 9.4 |  |  | 0 |  |
| O=C1CCc2ccccc2N1CCCN1CCC(n2c(=O)[nH]c3ccccc32)CC1 | 9.5 | 3.9 | 110 |  |  | Emax [9]: 0%; Emax [10]: 0%; EC50 [11]: 6.3 nM; Emax [12]: 8%; CLH [13]: 130 mL/min; pKa [7]: 7.6; Emax [14]: 0%; CLH [15]: 160 mL/min; CL/F [16]: 50 mL/min/kg; logP [8]: 2.8 |
| CC(=O)OCC[N+](C)(C)C |  |  |  |  |  | Emax [10]: 100% |
| O=C1COc2ccccc2N1CCCN1CCC(n2c(=O)[nH]c3ccc(F)cc32)CC1 | 14 | 8.7 | 44 | 4400 |  |  |
| O=C1CCc2ccc(F)cc2N1CCCN1CCC(n2c(=O)[nH]c3ccccc32)CC1 | 90 | 7.8 |  |  | 23 |  |
| O=C1COc2ccccc2N1CCCN1CCC(n2c(=O)[nH]c3c(F)cccc32)CC1 | 15 | 13 | 110 | 3400 |  |  |
| O=C1COc2ccccc2N1CCCN1CCC(n2c(=O)[nH]c3cnccc32)CC1 | 1350 | 1.7 |  | 46000 | 4 |  |
| O=c1[nH]c2ccccc2n1C1CCN(CCOc2ccccc2)CC1 [OXIPEROMIDE] | 5.5 | 1.4 | 400 |  |  | pKa [7]: 7.4; logP [8]: 3.4 |
| O=C(Cc1ccccc1)NC1CCN(CCCN2C(=O)COc3ccccc32)CC1 | > 5000 | 3.4 |  | 20000 |  | pKa [7]: 7.9; logP [8]: 2.4 |
